Assays:
Tubulin = Tubulin (Sus scrofa, UniProt P02554+P02550); experiment: Inhibition of porcine brain tubulin polymerization after 60 mins
Method in brief: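 Porcine brain tubulin (50 ul of 11 mg/ml stock) in Mes buffer (0.1 M Mes, 1 mM EGTA, 0.5 mM MgCl2, pH 6.6) with GTP (20 ul of 5 mM stock), plate prechilled 4 °C, drug added in DMSO; A350 recorded at ambient temperature for 60 min against drug blanks. IC50 read graphically as percent of control assembly.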

[1] = Cytotoxicity against human fibroblast cells by alamar blue assay; assay type: cell-based
NCI-H460 = experiment: Cytotoxicity against human NCI-H460 cells by alamar blue assay; assay type: functional, cell-based
HT-29 = experiment: Cytotoxicity against human HT-29 cells by alamar blue assay; assay type: functional, cell-based
CCRF-CEM = experiment: Cytotoxicity against human CEM cells by alamar blue assay; assay type: functional, cell-based
MCF7 = experiment: Cytotoxicity against human MCF7 cells by alamar blue assay; assay type: functional, cell-based
[2] = Inhibition of angiogenesis in endothelial cells assessed as inhibition of tube formation after 18 hrs by inverted microscopic analysis; assay type: functional, cell-based; settings: Endothelial cell
[3] = Ratio of CA-1 IC50 to compound IC50 for inhibition of angiogenesis in endothelial cells; assay type: functional, Endothelial cell

Structure (SMILES)	IC50 (Tubulin) [µM]	IC50 [2] [µM]	IC50 [1] [µM]	IC50 (NCI-H460) [µM]	IC50 (HT-29) [µM]	IC50 (CCRF-CEM) [µM]	IC50 (MCF7) [µM]	Ratio IC50 [3]
COc1cc(-n2nncc2-c2ccc(OC)c([N+](=O)[O-])c2[N+](=O)[O-])cc(OC)c1OC	> 20	4.4	31.5	0.7	12	26	6.1	
COc1ccc(-c2cnnn2-c2cc(OC)c(OC)c(OC)c2)c(N)c1N	5.2	0.3	> 100	17.3	17.2	> 100	38.8	10
COc1ccc(-c2cnnn2-c2cc(OC)c(OC)c(OC)c2)c(F)c1F	15.6	0.3	> 100	4.9	1.9	> 100	26.7	10
COc1cc(-n2nncc2-c2ccc3c(c2O)OC(C)(C)O3)cc(OC)c1OC	> 20	> 10	> 100	16.8	> 100	> 100	46.3	
COc1ccc(-c2cn(-c3cc(OC)c(OC)c(OC)c3)nn2)c(N)c1N		> 10	> 100	29.8	> 100	> 100	> 100	
COc1ccc(/C=C\c2cc(OC)c(OC)c(OC)c2)cc1O [COMBRETASTATIN A4]		0.01	> 100	4.4	0.4	> 100	48.9	

Second part, led by results:

IC50 (Tubulin) [µM]	IC50 [2] [µM]	Structure (SMILES)	IC50 [1] [µM]	IC50 (NCI-H460) [µM]	IC50 (HT-29) [µM]	IC50 (CCRF-CEM) [µM]	IC50 (MCF7) [µM]	Ratio IC50 [3]
> 20	> 10	COc1ccc(-n2nncc2-c2cc(OC)c(OC)c(OC)c2)c(O)c1O	> 100	26.6	64.3	> 100	> 100	
10.1		COc1ccc(-c2cnnn2-c2cc(OC)c(OC)c(OC)c2)c(O)c1O						
17.1	3.4	COc1cc(-n2nncc2-c2ccc3c(c2O)OCO3)cc(OC)c1OC	> 100	7.4	8.8	> 100	> 100	
	> 10	COc1cc(-n2cc(-c3ccc(OC)c([N+](=O)[O-])c3[N+](=O)[O-])nn2)cc(OC)c1OC	> 100	18.2	> 100	> 100	> 100	
3.5	3.2	COc1ccc(/C=C\c2cc(OC)c(OC)c(OC)c2)c(O)c1O [COMBRETASTATIN A-1]	> 100	1.8	0.9	> 100	75.9	

Source: ChEMBL document CHEMBL1926575, “Synthesis, biological evaluation and molecular modeling of 1,2,3-triazole analogs of combretastatin A-1” (Bioorg Med Chem, 2012)
